Measured values taken from PubChem BioAssay.
Activity calls are given as the source filed them.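 The calls were made as follows, unless noted: active = GFP response above 150% of the DMSO level; inconclusive = fewer than 70 events counted for a yeast strain; inactive = the rest.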

Key:
[1] = RPL19A-GFP modulators, yeast TOR pathway, confirmation, cell-based, S. cerevisiae, flow cytometry, cherry picks, mother/daughter gates (AID 2270;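 active = GFP response below 50% of the DMSO control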); conditions: S. cerevisiae RPL19A-GFP strain, 3 h, at 10 µM, stronger effect = lower value, 100 = same GFP as DMSO wells
[2] = LAP4-GFP expression modulators in yeast, confirmation, cell-based, cherry picks, flow cytometry, mother/daughter gates (AID 2271;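 active = GFP response above 150% of the DMSO control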;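 also: ratio of sample to DMSO plate mean so 100% equals DMSO level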); conditions: S. cerevisiae LAP4-GFP strain, 3 h, at 10 µM, stronger effect = higher value, 100 means same as DMSO control
Summary of the method: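 System: Alexa 633-stained baker's yeast GFP-fusion strain; quantity: 0.2 OD600 cells; timing: compound exposure 3 h at 30 °C, end-over-end rotation; detection: HT flow cytometry, GFP fluorescence channel; measure: per-gate (all, mother, daughter) GFP response vs DMSO; control set: DMSO-only negative wells, rapamycin 400 ng/mL positive wells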

[3] = modulators of MEP2-GFP levels in yeast, confirmation, S. cerevisiae, flow cytometry GFP, cherry picks (AID 2272;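 active = GFP response above 150% of the DMSO control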;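 also: ratio of well signal to plate DMSO mean so 100% equals DMSO level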); conditions: S. cerevisiae MEP2-GFP strain, 3 h, at 10 µM, stronger effect = higher value
[4] = AGP1-GFP expression modulators, hit retest, confirmation, cell-based, flow cytometry, S. cerevisiae, cherry picks (AID 2273);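 also: median GFP channel fluorescence over the whole cell population gate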; conditions: S. cerevisiae AGP1-GFP strain, 3 h, at 10 µM
[5] = modulators of CIT2-GFP expression in yeast, confirmation, S. cerevisiae, GFP fusion, cherry picks, mother/daughter gates (AID 2274); conditions: S. cerevisiae CIT2-GFP strain, flow cytometry, 3 h, at 10 µM, stronger effect = higher value
[6] = measured here: daughter cell gate
[7] = measured here: mother cell gate
[8] = measured here: daughter cell gate response
[9] = measured here: mother cell gate response

Row | Compound | GFP response vs DMSO [1] | GFP response vs DMSO [1, 6] | GFP response vs DMSO [1, 7] | GFP response relative to DMSO [2] | GFP response relative to DMSO [2, 8] | GFP response relative to DMSO [2, 9] | GFP response vs DMSO [3] | GFP response, % of DMSO [4] | GFP response, % of DMSO [5] | GFP response, % of DMSO [5, 6] | GFP response, % of DMSO [5, 7]
1 | O=C(/C=C/c1ccc(-c2ccccc2[N+](=O)[O-])o1)c1ccc(Br)cc1 | 96.4% (inactive) | 97.6% | 96.7% | 121% (inactive) | 118% | 126% | 105% (inactive) | 94.1% (inactive) | 101% (inactive) | 105% | 99.7%
2 | Cn1cc([N+](=O)[O-])c(C(=O)Nc2nc(-c3ccc(Cl)cc3)cs2)n1 | 97.8% (inactive) | 97% | 96.5% | 102% (inactive) | 97.5% | 102% | 106% (inactive) | 95.5% (inactive) | 100% (inactive) | 97.6% | 99.3%
3 | Oc1cccc(/C=N/c2c(-c3ccco3)nc3ccccn23)c1 | 96.6% (inactive) | 96.2% | 96.9% | 96.5% (inactive) | 97.9% | 94.6% | 97.5% (inactive) | 97.1% (inactive) | 96.4% (inactive) | 98.3% | 94.5%
4 | Cc1ccccc1C(=O)Nc1cccc(C#N)c1 | 95.6% (inactive) | 96.7% | 94.2% | 97.7% (inactive) | 99% | 97.4% | 108% (inactive) | 99.8% (inactive) | 97.2% (inactive) | 99.3% | 97.1%
5 | OCC[n+]1ccc(/C=C/c2c[nH]c3ccccc23)cc1 | 108% (inactive) | 106% | 108% | 140% (inactive) | 143% | 141% | 164% (inactive) | 104% (inactive) | 141% (inactive) | 142% | 143%
6 | O=C(Nc1ccc(Cl)cc1Cl)c1cccc(N2C(=O)C=CC2=O)c1 | 76.5% (inactive) | 70.3% | 65.5% | 204% (active) | 123% | 179% | 111% (inactive) | 99.1% (inactive) | 96.9% (inactive) | 105% | 80.7%
7 | Cc1n[nH]c(C)c1N1C(=O)c2cccc3c(Br)ccc(c23)C1=O | 101% (inactive) | 100% | 101% | 98.8% (inactive) | 99.3% | 98.5% | 104% (inactive) | 92.5% (inactive) | 96.4% (inactive) | 96.4% | 94.5%
8 | O=S(=O)(Nc1cccc(-c2ccc(N3CCCCCC3)nn2)c1)c1ccccc1F | 101% (inactive) | 99.3% | 101% | 95.7% (inactive) | 95.9% | 95.2% | 99% (inactive) | 107% (inactive) | 100% (inactive) | 101% | 101%
9 | O=C(Nc1c2ccccc2nc2ccccc12)C(Cl)(Cl)Cl | 91.7% (inactive) | 77.9% | 83.4% | 88.7% (inactive) | 87.3% | 94.1% | 98.8% (inactive) | 87.8% (inactive) | 95.9% (inactive) | 77.8% | 70.8%
10 | O=C1/C(=C\c2ccc(O)c(O)c2)SC(=S)N1Cc1ccccc1 | 100% (inactive) | 99.1% | 100% | 116% (inactive) | 117% | 116% | 141% (inactive) | 97.2% (inactive) | 113% (inactive) | 119% | 108%
11 | COC(=O)c1ccc(Sc2ccccn2)c([N+](=O)[O-])c1 | 97.8% (inactive) | 101% | 97.7% | 99.5% (inactive) | 101% | 100% | 109% (inactive) | 98% (inactive) | 105% (inactive) | 105% | 104%
12 | Nc1cccnc1S(=O)(=O)c1ccccc1 | 98.8% (inactive) | 97.8% | 100% | 93.8% (inactive) | 94.1% | 95.2% | 100% (inactive) | 98.5% (inactive) | 99.1% (inactive) | 99.7% | 97.7%
13 | CS(=O)(=O)N1CCc2cc(C(=O)Nc3ccc(COCC(F)(F)F)cc3)ccc21 | 102% (inactive) | 104% | 103% | 92.6% (inactive) | 97.2% | 93.1% | 100% (inactive) | 96.1% (inactive) | 110% (inactive) | 108% | 111%
14 | c1ccc2oc(SCc3nc4ccccc4s3)nc2c1 | 99% (inactive) | 98.9% | 98.9% | 106% (inactive) | 104% | 106% | 98.3% (inactive) | 95% (inactive) | 99.7% (inactive) | 99.1% | 99.7%
15 | Cc1occc1-c1nnc(-c2cc([N+](=O)[O-])cc([N+](=O)[O-])c2)o1 | 88.1% (inactive) | 82.8% | 85.9% | 142% (inactive) | 126% | 149% | 123% (inactive) | 135% (inactive) | 87.2% (inactive) | 85.7% | 81.8%
16 | N#C/C(=C/c1ccc(N2CCOCC2)o1)c1ccc(Br)cc1 | 96.6% (inactive) | 95.9% | 95% | 114% (inactive) | 114% | 115% | 114% (inactive) | 95.5% (inactive) | 102% (inactive) | 101% | 99.3%
17 | O=[N+]([O-])c1cccc(-c2ccc(/C=N/Nc3nc(N4CCCCC4)nc(N4CCCCC4)n3)o2)c1 | 96.8% (inactive) | 94.3% | 98.2% | 118% (inactive) | 114% | 123% | 108% (inactive) | 105% (inactive) | 101% (inactive) | 95.2% | 102%
18 | CCc1nnc(NC(=O)c2nc(S(=O)(=O)Cc3ccc(C)cc3)ncc2Cl)s1 | 98.2% (inactive) | 99.1% | 98.6% | 105% (inactive) | 105% | 102% | 102% (inactive) | 103% (inactive) | 101% (inactive) | 102% | 99.1%
19 | CSc1nc2ccc(S(=O)(=O)N3CCCC3)cc2s1 | 90.5% (inactive) | 85.5% | 93.3% | 135% (inactive) | 128% | 140% | 95.7% (inactive) | 94.1% (inactive) | 78.2% (inactive) | 75.2% | 80.5%
20 | CNC(=O)/C(C#N)=C/c1c(N(Cc2ccccc2)Cc2ccccc2)nc2c(C)cccn2c1=O | 97.2% (inactive) | 98.1% | 97.8% | 94.4% (inactive) | 95.9% | 93.1% | 112% (inactive) | 103% (inactive) | 106% (inactive) | 108% | 104%
21 | O=[N+]([O-])c1cccnc1S(=O)(=O)c1ccccc1 | 97.6% (inactive) | 94.7% | 96.2% | 114% (inactive) | 110% | 112% | 103% (inactive) | 102% (inactive) | 90.1% (inactive) | 88.4% | 89.5%
22 | COc1ccc(Cc2nnc(NC(=O)c3ccccc3F)s2)cc1 | 97.6% (inactive) | 96.4% | 98.5% | 101% (inactive) | 105% | 101% | 100% (inactive) | 98.3% (inactive) | 100% (inactive) | 99.7% | 97.7%
23 | Cc1ccc(C(=O)Sc2cccccc2=O)cc1 | 101% (inactive) | 99.4% | 99% | 313% (active) | 281% | 315% | 132% (inactive) | 104% (inactive) | 90.9% (inactive) | 93.7% | 84.8%
24 | Cc1ccccc1N1C(=O)C(Cl)=C(N2CCN(c3ccccc3)CC2)C1=O | 100% (inactive) | 98.7% | 100% | 101% (inactive) | 102% | 102% | 100% (inactive) | 93% (inactive) | 95.2% (inactive) | 94.8% | 94.4%
